What all share (assay type): functional
Assay [1] relates to Digitaria sanguinalis. As to the kind of experiment: Herbicidal activity against Digitaria sanguinalis (hairy crabgrass) assessed as inhibition in green house at 750 g/ha pre-emergence treatment measured after 15 days. The settings on record: 360 h. The gist of the method: (§1)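 Greenhouse pot test. Two replicates per treatment. Control was the same amount of water, N,N-dimethylformamide and Tween 20. Fresh weights were taken 15 days after treatment, and percentage inhibition was calculated relative to controls.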

The subject of assay [2] is Echinochloa crus-galli. In words: Herbicidal activity against Echinochloa crus-galli (barnyard grass) assessed as inhibition of seedling growth at 100 ug/ml at 28 +/- 1 degC measured after 65 hr by cup test.
The subject of assay [3] is Echinochloa crus-galli. As to the kind of experiment: Herbicidal activity against Echinochloa crus-galli (barnyard grass) assessed as inhibition in green house at 375 g/ha pre-emergence treatment measured after 15 days. The settings on record: 360 h. In outline:
as §1

For assay [4], the system named is Echinochloa crus-galli. In words: Herbicidal activity against Echinochloa crus-galli (barnyard grass) assessed as inhibition in green house at 1500 g/ha pre-emergence treatment measured after 15 days. The settings on record: 360 h. The gist of the method: as §1
Assay [5] concerns Echinochloa crus-galli. In words: Herbicidal activity against Echinochloa crus-galli (barnyard grass) assessed as inhibition in green house at 93.75 g/ha pre-emergence treatment measured after 15 days. The settings on record: 360 h. The gist of the method:
as §1

The test system of assay [6] is Echinochloa crus-galli. As to the kind of experiment: Herbicidal activity against Echinochloa crus-galli (barnyard grass) assessed as inhibition in green house at 187.5 g/ha pre-emergence treatment measured after 15 days. The settings on record: 360 h. In outline:
as §1

The test system of assay [7] is Digitaria sanguinalis. As to the kind of experiment: Herbicidal activity against Digitaria sanguinalis (hairy crabgrass) assessed as inhibition in green house at 375 g/ha pre-emergence treatment measured after 15 days. The settings on record: 360 h. The gist of the method:
as §1

The subject of assay [8] is Echinochloa crus-galli. As to the kind of experiment: Herbicidal activity against Echinochloa crus-galli (barnyard grass) assessed as inhibition of seedling growth at 10 ug/ml at 28 +/- 1 degC measured after 65 hr by cup test.
Assay [9] has as its system Amaranthus retroflexus. As to the kind of experiment: Herbicidal activity against Amaranthus retroflexus assessed as inhibition in green house at 1500 g/ha post-emergence treatment measured after 15 days. The settings on record: 360 h. The gist of the method: as §1
In assay [10] the test system is Digitaria sanguinalis. In words: Herbicidal activity against Digitaria sanguinalis (hairy crabgrass) assessed as inhibition in green house at 93.75 g/ha pre-emergence treatment measured after 15 days. The settings on record: 360 h. In outline:
as §1

For assay [11], the system named is Digitaria sanguinalis. In words: Herbicidal activity against Digitaria sanguinalis (hairy crabgrass) assessed as inhibition in green house at 1500 g/ha post-emergence treatment measured after 15 days. The settings on record: 360 h. The gist of the method: as §1
For assay [12], the system named is Digitaria sanguinalis. In words: Herbicidal activity against Digitaria sanguinalis (hairy crabgrass) assessed as inhibition in green house at 187.5 g/ha pre-emergence treatment measured after 15 days. The settings on record: 360 h. The gist of the method:
as §1

The subject of assay [13] is Brassica rapa subsp. oleifera. In words: Herbicidal activity against Brassica rapa subsp. oleifera assessed as inhibition in green house at 1500 g/ha pre-emergence treatment measured after 15 days. The settings on record: 360 h. In outline:
as §1

Assay [14] has as its system Brassica rapa subsp. oleifera. In words: Herbicidal activity against Brassica rapa subsp. oleifera assessed as inhibition of root growth at 100 ug/ml at 28 +/- 1 degC measured after 65 hr by root test. The gist of the method: (§2)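 Rape seeds were presoaked 4 h in distilled water. About 15 seeds were placed per 6-cm Petri plate on filter paper pre-wetted with 2 mL inhibitor solution. Plates germinated in the dark for 65 h at 28 ± 1 °C. Root length of 10 roots per plate was measured and averaged. Result expressed as percentage inhibition.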

Assay [15] concerns Echinochloa crus-galli. As to the kind of experiment: Herbicidal activity against Echinochloa crus-galli (barnyard grass) assessed as inhibition in green house at 1500 g/ha post-emergence treatment measured after 15 days. The settings on record: 360 h. In outline: as §1
Assay [16] relates to Digitaria sanguinalis. As to the kind of experiment: Herbicidal activity against Digitaria sanguinalis (hairy crabgrass) assessed as inhibition in green house at 1500 g/ha pre-emergence treatment measured after 15 days. The settings on record: 360 h. The gist of the method:
as §1

For assay [17], the system named is Brassica rapa subsp. oleifera. In words: Herbicidal activity against Brassica rapa subsp. oleifera assessed as inhibition of root growth at 10 ug/ml at 28 +/- 1 degC measured after 65 hr by root test. In outline:
as §2

The test system of assay [18] is Brassica rapa subsp. oleifera. In words: Herbicidal activity against Brassica rapa subsp. oleifera assessed as inhibition in green house at 1500 g/ha post-emergence treatment measured after 15 days. The settings on record: 360 h. The gist of the method: as §1
Assay [19] has as its system Amaranthus retroflexus. In words: Herbicidal activity against Amaranthus retroflexus assessed as inhibition in green house at 1500 g/ha pre-emergence treatment measured after 15 days. The settings on record: 360 h. The gist of the method: as §1
In assay [20] the test system is Echinochloa crus-galli. In words: Herbicidal activity against Echinochloa crus-galli (barnyard grass) assessed as inhibition in green house at 750 g/ha pre-emergence treatment measured after 15 days. The settings on record: 360 h. The gist of the method:
as §1

From ChEMBL document CHEMBL3045615, “Synthesis and herbicidal evaluation of novel 3-[(alpha-hydroxy-substituted)benzylidene]pyrrolidine-2,4-diones” (J Agric Food Chem, 2005) come the findings set out here.

SMILES strings stand for the structures.

Consider `CCOc1ccc(/C(O)=C2\C(=O)CN(C(C)C)C2=O)cc1`, for which the inhibition at 750 g/ha in the assay on Digitaria sanguinalis [1] turned out to be 96%; with Echinochloa crus-galli [20], 98%. Also, the inhibition at 100 µg/mL turned out to be 80% in the assay with Echinochloa crus-galli [2] and 82% in [14]. Moreover, the inhibition at 375 g/ha in the assay with Echinochloa crus-galli [3] and in the assay on Digitaria sanguinalis [7] was 94% each time. The inhibition at 1500 g/ha in the assay on Echinochloa crus-galli [4] amounted to 100%; with Amaranthus retroflexus [9] it was 0%; with Digitaria sanguinalis [11], 0%; in assay [13], 0%; in the assay with Echinochloa crus-galli [15] it was 19%; in the assay on Digitaria sanguinalis [16], 98%. In addition, the inhibition at 1500 g/ha (in [18]; with Amaranthus retroflexus [19]) was 0% each time. The inhibition at 93.75 g/ha came out at 8% with Echinochloa crus-galli [5] and 22% with Digitaria sanguinalis [10]. Further, the inhibition at 187.5 g/ha with Echinochloa crus-galli [6] amounted to 52%; in the assay with Digitaria sanguinalis [12], 84%. Besides, the results for the inhibition at 10 µg/mL (with Echinochloa crus-galli [8]; in assay [17]) were 79% and 8%, respectively.

Consider `COc1ccc(/C(O)=C2\C(=O)CN(C(C)C)C2=O)c(OC)c1`, for which the inhibition at 750 g/ha with Digitaria sanguinalis [1] stood at 93%; in the assay with Echinochloa crus-galli [20], 100%. The inhibition at 100 µg/mL in the assay with Echinochloa crus-galli [2] was 80%; in [14] it was 69%. The inhibition at 375 g/ha with Echinochloa crus-galli [3] came out at 100%; in the assay with Digitaria sanguinalis [7], 77%. Moreover, the inhibition at 93.75 g/ha with Echinochloa crus-galli [5] was found to be 34%; with Digitaria sanguinalis [10], 0%. Also, the inhibition at 187.5 g/ha in the assay with Echinochloa crus-galli [6] was determined as 93%; in the assay with Digitaria sanguinalis [12], 68%. Also, the inhibition at 10 µg/mL with Echinochloa crus-galli [8] was 78%; in [17] it was 27%.

Take `COc1ccc(/C(O)=C2\C(=O)CN(C3CC3)C2=O)cc1`: the inhibition at 750 g/ha in the assay on Digitaria sanguinalis [1] came to 73%; with Echinochloa crus-galli [20], 69%. Besides, the inhibition at 100 µg/mL was 66% in the assay with Echinochloa crus-galli [2] and 70% in [14]. The inhibition at 375 g/ha was found to be 7% in the assay on Echinochloa crus-galli [3] and 69% with Digitaria sanguinalis [7]. For the same compound, the inhibition at 1500 g/ha in the assay on Echinochloa crus-galli [4] came out at 81%; in the assay with Amaranthus retroflexus [9] it was 0%; in the assay with Digitaria sanguinalis [11], 0%; in [13] it was 0%; with Echinochloa crus-galli [15], 0%; in the assay with Digitaria sanguinalis [16], 57%. The inhibition at 1500 g/ha (in assay [18]; in the assay on Amaranthus retroflexus [19]) was 0% in each case. Besides, the inhibition at 10 µg/mL in the assay with Echinochloa crus-galli [8] stood at 62%; in assay [17] it was 35%.

As to `CCOc1ccc(/C(O)=C2\C(=O)CN(C3CC3)C2=O)cc1`, the inhibition at 750 g/ha with Digitaria sanguinalis [1] is 77%; with Echinochloa crus-galli [20] it was 99%. Besides, the inhibition at 100 µg/mL stood at 79% with Echinochloa crus-galli [2] and 47% in assay [14]. Also, the inhibition at 375 g/ha in the assay on Echinochloa crus-galli [3] worked out at 13%; in the assay on Digitaria sanguinalis [7], 33%. Further, the inhibition at 1500 g/ha in the assay on Echinochloa crus-galli [4] came out at 100%; with Amaranthus retroflexus [9] it was 13%; with Digitaria sanguinalis [11], 6%; in [13], 6%; in the assay with Echinochloa crus-galli [15], 0%; in the assay on Digitaria sanguinalis [16], 42%. Further, the inhibition at 1500 g/ha (in assay [18]; in the assay on Amaranthus retroflexus [19]) was 0% in each case. The inhibition at 187.5 g/ha in the assay on Echinochloa crus-galli [6] was 0%; in the assay with Digitaria sanguinalis [12], 18%. Also, the inhibition at 10 µg/mL stood at 78% with Echinochloa crus-galli [8] and 0% in assay [17].

Turning to `CS(=O)(=O)c1ccc(C(=O)C2C(=O)CCCC2=O)c(Cl)c1` [SULCOTRIONE], the inhibition at 750 g/ha in the assay with Digitaria sanguinalis [1] and in the assay with Echinochloa crus-galli [20] was 100% throughout. For the same compound, the inhibition at 375 g/ha in the assay on Echinochloa crus-galli [3] and with Digitaria sanguinalis [7] was 100% each time. Besides, the inhibition at 93.75 g/ha is 70% in the assay on Echinochloa crus-galli [5] and 100% in the assay on Digitaria sanguinalis [10]. The inhibition at 187.5 g/ha in the assay with Echinochloa crus-galli [6] worked out at 93%; in the assay on Digitaria sanguinalis [12], 100%.

Broadly, the inhibition is the change of the read-out against control, counted positive when it falls.
